Reference: ChEMBL document CHEMBL4007505 (J Med Chem, 2017)
pEC50, pIC50, pKi: −log10 of the molar value. Active and inactive are the calls of the source. No cut-off for these calls is given here.

Legend:
[1] = biological target: T1, Sodium-dependent dopamine transporter (Homo sapiens, UniProt Q01959); assay: Enhancing of [3H]mazindol binding to recombinant human DAT expressed in HEK293 cell membranes preincubated for 10 mins followed by radioligand addition measured after 90 mins by micro beta scintillation counting analysis; conditions: hek293
Procedure, shortened: (§1)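 Membranes of HEK-293 cells stably expressing hDAT, hNET or hSERT. […] Compound preincubated 10 min at room temperature, then [125I]23 (40-80 pM final) or [3H]26 (1-3 nM for DAT and NET, 10-13 nM for SERT) added. Incubated 90 min at room temperature in the dark, then filtered. EC50 or Ki; mean ± SEM.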

[2] = biological target: T2, Sodium-dependent noradrenaline transporter (Homo sapiens, UniProt P23975); assay: Enhancing of [3H]mazindol binding to recombinant human NET expressed in HEK293 cell membranes preincubated for 10 mins followed by radioligand addition measured after 90 mins by micro beta scintillation counting analysis
[3] = biological target: T1, Sodium-dependent dopamine transporter; assay: Inhibition of [3H]mazindol binding to recombinant human DAT expressed in HEK293 cell membranes preincubated for 10 mins followed by radioligand addition measured after 90 mins by micro beta scintillation counting analysis
[4] = biological target: T1, Sodium-dependent dopamine transporter; assay: Enhancing of [3H]WIN35,428 binding to recombinant human DAT expressed in HEK293 cell membranes at 10 uM pre-incubated for 10 mins before radioligand addition and measured 90 mins after radioligand addition by micro beta scintillation counting analysis relative to control
[5] = biological target: T1, Sodium-dependent dopamine transporter; assay: Inhibition of [3H]WIN35,428 binding to recombinant human DAT expressed in HEK293 cell membranes at 10 uM pre-incubated for 10 mins before radioligand addition and measured 90 mins after radioligand addition by micro beta scintillation counting analysis relative to control
[6] = biological target: T3, Adenosine receptor A3 (Homo sapiens, UniProt P0DMS8); assay: Displacement of [125I]N6-(4-amino-3-iodobenzyl)adenosine-5'-N-methyluronamide from human A3AR expressed in HEK293T cells pre-incubated for 10 mins before radioligand addition and measured 90 mins after radioligand addition by micro beta scintillation counting analysis relative to control; assay type: cell-based, HEK-293T
T3 sequence (P0DMS8 whole entry): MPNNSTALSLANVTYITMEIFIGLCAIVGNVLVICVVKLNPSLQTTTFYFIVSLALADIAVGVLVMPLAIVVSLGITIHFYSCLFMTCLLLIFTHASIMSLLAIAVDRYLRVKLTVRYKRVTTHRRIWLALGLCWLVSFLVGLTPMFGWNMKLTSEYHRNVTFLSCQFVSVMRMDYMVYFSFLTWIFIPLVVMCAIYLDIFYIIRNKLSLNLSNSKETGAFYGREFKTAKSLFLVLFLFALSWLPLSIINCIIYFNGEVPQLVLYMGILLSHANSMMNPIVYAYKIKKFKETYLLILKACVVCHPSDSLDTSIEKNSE

[7] = biological target: T4, Adenosine receptor A3 (Mus musculus) (UniProt Q61618); assay: Displacement of [125I]N6-(4-amino-3-iodobenzyl)adenosine-5'-N-methyluronamide from mouse A3AR expressed in HEK293T cells at 10 uM pre-incubated for 10 mins before radioligand addition and measured 90 mins after radioligand addition by micro beta scintillation counting analysis relative to control; assay type: cell-based
T4 sequence (whole entry): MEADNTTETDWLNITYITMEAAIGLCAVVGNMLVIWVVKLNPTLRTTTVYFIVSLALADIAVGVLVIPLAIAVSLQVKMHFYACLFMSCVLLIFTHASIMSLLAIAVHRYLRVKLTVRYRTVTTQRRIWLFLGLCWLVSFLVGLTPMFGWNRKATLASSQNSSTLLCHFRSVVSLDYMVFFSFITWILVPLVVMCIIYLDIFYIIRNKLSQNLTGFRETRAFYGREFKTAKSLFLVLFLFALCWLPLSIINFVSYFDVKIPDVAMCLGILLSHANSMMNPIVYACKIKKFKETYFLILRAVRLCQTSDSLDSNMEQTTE

[8] = biological target: T5, 5-hydroxytryptamine receptor 2C (Homo sapiens, UniProt P28335); assay: Displacement of [3H]Mesulergine from human 5-HT2C receptor
T5 sequence (P28335 whole entry): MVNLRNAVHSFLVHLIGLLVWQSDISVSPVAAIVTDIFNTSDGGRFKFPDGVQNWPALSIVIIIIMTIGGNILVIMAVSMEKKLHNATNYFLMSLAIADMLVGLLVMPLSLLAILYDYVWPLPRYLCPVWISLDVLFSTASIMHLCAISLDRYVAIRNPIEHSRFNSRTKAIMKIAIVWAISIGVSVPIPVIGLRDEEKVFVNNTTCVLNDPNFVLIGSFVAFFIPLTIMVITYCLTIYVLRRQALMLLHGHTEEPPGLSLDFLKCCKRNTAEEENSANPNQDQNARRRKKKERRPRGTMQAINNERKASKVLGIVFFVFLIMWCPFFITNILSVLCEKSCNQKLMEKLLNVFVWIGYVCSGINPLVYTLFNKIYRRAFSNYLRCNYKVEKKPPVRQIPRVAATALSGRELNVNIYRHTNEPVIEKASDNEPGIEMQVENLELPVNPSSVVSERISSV

[9] = biological target: Muscarinic acetylcholine receptor M5 (Homo sapiens, UniProt P08912); assay: Displacement of [3H]QNB from human muscarinic M5 receptor
[10] = biological target: Sigma non-opioid intracellular receptor 1 (Rattus norvegicus, UniProt Q9R0C9); assay: Displacement of [3H]Pentazocine from rat sigma 1 receptor
[11] = biological target: Sigma intracellular receptor 2 (Rattus norvegicus, UniProt Q5U3Y7); assay: Displacement of [3H]DTG from rat sigma 2 receptor
[12] = biological target: Adenosine receptor A3 (Homo sapiens) (UniProt P0DMS8); assay: Agonist activity at human A3AR assessed as inhibition of cAMP formation at 10 uM relative to adenosine-5'-Nethyluronamide
[13] = biological target: T1, Sodium-dependent dopamine transporter; assay: Enhancing of [125I]RTI-55 binding to recombinant human DAT expressed in HEK293 cell membranes preincubated for 10 mins followed by radioligand addition measured after 90 mins by micro beta scintillation counting analysis; design: concentration or dose not given beside the values; procedure, shortened: as §1
[14] = biological target: T2, Sodium-dependent noradrenaline transporter; assay: Enhancing of [125I]RTI-55 binding to recombinant human NET expressed in HEK293 cell membranes preincubated for 10 mins followed by radioligand addition measured after 90 mins by micro beta scintillation counting analysis; design: concentration or dose not given beside the values
[15] = biological target: T1, Sodium-dependent dopamine transporter; assay: Inhibition of recombinant human DAT expressed in HEK293 cell […] as reduction in [3H]-DA uptake incubated for 22 mins by micro beta scintillation counting analysis
[16] = biological target: Beta-3 adrenergic receptor (Homo sapiens, UniProt P13945); assay: Displacement of [3H]CGP12177 from human adrenergic beta3 receptor
[17] = biological target: T1, Sodium-dependent dopamine transporter; assay: Enhancing of [3H]WIN35,428 binding to recombinant human DAT expressed in HEK293 cell membranes pre-incubated for 10 mins before radioligand addition and measured 90 mins after radioligand addition by micro beta scintillation counting analysis relative to control
[18] = biological target: T6, Sodium-dependent serotonin transporter (Homo sapiens, UniProt P31645); assay: Inhibition of [125I]RTI-55 binding to recombinant human SERT expressed in HEK293 cell membranes preincubated for 10 mins followed by radioligand addition measured after 90 mins by micro beta scintillation counting analysis
[19] = biological target: T2, Sodium-dependent noradrenaline transporter; assay: Inhibition of recombinant human NET expressed in HEK293 […] assessed as reduction in [3H]-norepinephrine uptake incubated for 22 mins by micro beta scintillation counting analysis
[20] = biological target: T6, Sodium-dependent serotonin transporter; assay: Enhancing of [125I]RTI-55 binding to recombinant human SERT expressed in HEK293 cell membranes preincubated for 10 mins followed by radioligand addition measured after 90 mins by micro beta scintillation counting analysis; conditions: hek293
[21] = biological target: T2, Sodium-dependent noradrenaline transporter; assay: Inhibition of [125I]RTI-55 binding to recombinant human NET expressed in HEK293 cell membranes preincubated for 10 mins followed by radioligand addition measured after 90 mins by micro beta scintillation counting analysis
[22] = biological target: T2, Sodium-dependent noradrenaline transporter; assay: Inhibition of [3H]mazindol binding to recombinant human NET expressed in HEK293 cell membranes preincubated for 10 mins followed by radioligand addition measured after 90 mins by micro beta scintillation counting analysis

T1 sequence (Q01959 whole entry): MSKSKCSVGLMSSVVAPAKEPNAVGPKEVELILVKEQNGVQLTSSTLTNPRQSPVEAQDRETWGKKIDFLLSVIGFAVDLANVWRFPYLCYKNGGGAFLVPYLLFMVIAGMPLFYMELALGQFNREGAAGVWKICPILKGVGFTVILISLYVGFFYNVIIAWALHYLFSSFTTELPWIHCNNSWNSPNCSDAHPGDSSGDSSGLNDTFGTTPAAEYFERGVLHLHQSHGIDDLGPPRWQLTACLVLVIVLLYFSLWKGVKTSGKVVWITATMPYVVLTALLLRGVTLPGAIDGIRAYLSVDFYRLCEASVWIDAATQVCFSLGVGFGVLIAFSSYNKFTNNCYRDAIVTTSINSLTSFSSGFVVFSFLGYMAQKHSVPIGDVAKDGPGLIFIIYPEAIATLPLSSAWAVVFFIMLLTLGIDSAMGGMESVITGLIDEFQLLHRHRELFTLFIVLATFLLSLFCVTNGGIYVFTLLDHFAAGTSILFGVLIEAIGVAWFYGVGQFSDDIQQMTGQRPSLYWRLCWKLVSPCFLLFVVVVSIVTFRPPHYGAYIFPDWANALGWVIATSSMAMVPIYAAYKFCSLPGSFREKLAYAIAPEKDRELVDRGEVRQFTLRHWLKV
T2 sequence (P23975 whole entry): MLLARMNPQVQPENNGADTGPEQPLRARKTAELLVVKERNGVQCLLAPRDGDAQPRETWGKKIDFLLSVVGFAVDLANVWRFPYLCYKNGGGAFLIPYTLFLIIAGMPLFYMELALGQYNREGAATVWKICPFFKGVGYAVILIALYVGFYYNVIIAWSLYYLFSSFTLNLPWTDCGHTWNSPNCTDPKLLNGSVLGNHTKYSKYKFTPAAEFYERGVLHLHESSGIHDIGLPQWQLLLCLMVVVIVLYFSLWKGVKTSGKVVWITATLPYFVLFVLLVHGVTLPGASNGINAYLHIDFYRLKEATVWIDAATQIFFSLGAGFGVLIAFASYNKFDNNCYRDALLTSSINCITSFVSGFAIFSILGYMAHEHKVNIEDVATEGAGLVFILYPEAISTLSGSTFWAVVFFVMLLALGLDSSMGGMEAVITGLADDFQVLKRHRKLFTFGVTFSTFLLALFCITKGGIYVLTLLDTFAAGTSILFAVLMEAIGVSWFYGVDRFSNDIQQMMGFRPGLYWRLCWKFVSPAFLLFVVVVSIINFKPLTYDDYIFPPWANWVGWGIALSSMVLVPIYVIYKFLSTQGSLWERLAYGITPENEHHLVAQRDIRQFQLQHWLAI
T6 sequence (P31645 whole entry): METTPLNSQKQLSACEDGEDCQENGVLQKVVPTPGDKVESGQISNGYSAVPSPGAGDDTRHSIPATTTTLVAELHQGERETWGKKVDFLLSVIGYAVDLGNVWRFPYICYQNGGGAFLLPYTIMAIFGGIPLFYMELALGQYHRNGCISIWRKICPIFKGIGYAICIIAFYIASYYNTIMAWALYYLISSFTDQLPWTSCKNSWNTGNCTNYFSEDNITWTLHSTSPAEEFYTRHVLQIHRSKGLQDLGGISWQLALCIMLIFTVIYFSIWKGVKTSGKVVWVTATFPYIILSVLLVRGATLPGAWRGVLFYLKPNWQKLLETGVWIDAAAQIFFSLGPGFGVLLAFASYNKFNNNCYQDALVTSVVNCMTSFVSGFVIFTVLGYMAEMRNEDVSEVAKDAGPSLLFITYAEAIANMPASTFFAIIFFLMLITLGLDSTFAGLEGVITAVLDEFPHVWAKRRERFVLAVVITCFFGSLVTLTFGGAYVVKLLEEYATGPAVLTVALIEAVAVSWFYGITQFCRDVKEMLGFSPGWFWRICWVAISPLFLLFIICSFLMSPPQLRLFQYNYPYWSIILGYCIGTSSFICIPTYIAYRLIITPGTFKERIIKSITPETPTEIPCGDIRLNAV
Chain of Sigma non-opioid intracellular receptor 1 (Q9R0C9 whole entry): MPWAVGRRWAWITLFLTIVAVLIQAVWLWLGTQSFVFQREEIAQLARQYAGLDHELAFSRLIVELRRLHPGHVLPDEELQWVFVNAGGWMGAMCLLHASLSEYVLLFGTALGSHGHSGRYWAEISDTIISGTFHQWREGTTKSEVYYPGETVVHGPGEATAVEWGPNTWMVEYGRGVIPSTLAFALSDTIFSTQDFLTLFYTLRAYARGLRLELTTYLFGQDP
Chain of Sigma intracellular receptor 2 (Q5U3Y7 whole entry): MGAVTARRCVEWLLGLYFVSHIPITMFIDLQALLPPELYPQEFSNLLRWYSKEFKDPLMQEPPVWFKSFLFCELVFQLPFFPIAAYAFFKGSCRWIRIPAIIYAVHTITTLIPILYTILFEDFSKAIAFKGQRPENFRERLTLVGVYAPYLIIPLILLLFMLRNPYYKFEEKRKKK
Chain of Beta-3 adrenergic receptor (P13945 whole entry): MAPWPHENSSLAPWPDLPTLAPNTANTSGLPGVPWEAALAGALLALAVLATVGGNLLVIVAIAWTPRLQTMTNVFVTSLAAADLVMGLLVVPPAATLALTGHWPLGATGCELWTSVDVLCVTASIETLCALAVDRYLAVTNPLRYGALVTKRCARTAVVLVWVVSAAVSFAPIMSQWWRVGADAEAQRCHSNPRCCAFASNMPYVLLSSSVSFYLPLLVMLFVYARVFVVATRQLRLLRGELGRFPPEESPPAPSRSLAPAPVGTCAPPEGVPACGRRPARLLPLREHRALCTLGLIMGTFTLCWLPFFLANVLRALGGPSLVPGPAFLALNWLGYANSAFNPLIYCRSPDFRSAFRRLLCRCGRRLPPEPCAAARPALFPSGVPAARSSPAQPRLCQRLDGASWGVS
Chain of Muscarinic acetylcholine receptor M5 (P08912 whole entry): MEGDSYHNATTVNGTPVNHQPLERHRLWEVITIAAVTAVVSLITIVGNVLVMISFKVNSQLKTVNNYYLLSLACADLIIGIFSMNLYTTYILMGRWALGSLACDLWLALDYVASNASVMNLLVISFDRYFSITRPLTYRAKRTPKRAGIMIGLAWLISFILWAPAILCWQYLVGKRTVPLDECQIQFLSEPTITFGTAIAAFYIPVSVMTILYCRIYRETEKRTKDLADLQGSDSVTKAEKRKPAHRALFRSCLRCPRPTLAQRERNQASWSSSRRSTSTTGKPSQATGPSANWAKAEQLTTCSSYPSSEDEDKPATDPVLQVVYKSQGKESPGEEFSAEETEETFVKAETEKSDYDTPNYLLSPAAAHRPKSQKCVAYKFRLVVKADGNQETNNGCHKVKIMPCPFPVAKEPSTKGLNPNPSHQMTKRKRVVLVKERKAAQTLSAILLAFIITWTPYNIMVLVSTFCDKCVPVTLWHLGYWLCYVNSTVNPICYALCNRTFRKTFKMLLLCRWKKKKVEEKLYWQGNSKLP

SMILES: COC(=O)[C@H]1[C@@H](c2ccc([125I])cc2)CC2CC[C@H]1N2C
- EC50 [1]: Not Active
- EC50 [2]: Not Active
- pKi [3]: 7.96

SMILES: CCOC(=O)[C@@]12C[C@@H]1[C@@H](n1cnc3c(NC)nc(C#Cc4ccc(Cl)s4)cc31)[C@H](O)[C@@H]2O
- Activity [4]: 354%
- inhibition [5]: inactive
- pKi [6]: 6.77
- inhibition [7]: 18%
- pKi [8]: 6.40
- pKi [9]: 5.42
- pKi [10]: 5.98
- pKi [11]: 5.72
- Efficacy [12]: 3.6%

SMILES: CCCNc1nc(C#Cc2ccc(Cl)s2)nc2c1ncn2[C@H]1[C@H](O)[C@H](O)[C@]2(C(=O)NC)C[C@H]12
- Activity [13]: 268%
- pEC50 ([13]; read-out: EC50): 5.95
- Activity [14]: 159%
- pEC50 ([14]; read-out: EC50): 6.05
- pIC50 [15]: < 5.06
- pKi [16]: 5.84
- pEC50 [17]: < 6.00

SMILES: CNc1nc(C#Cc2ccc(Cl)s2)nc2c1ncn2[C@H]1[C@H](O)[C@H](O)[C@]2(C(=O)OCc3ccccc3)C[C@H]12
- Activity [4]: inactive
- pKi [6]: 8.14
- inhibition [7]: 48%
- pKi [18]: 5.25

SMILES: OC1(c2ccc(Cl)cc2)c2ccccc2C2=NCCN21 (racemic) [MAZINDOL]
- EC50 ([13]; hek293): Not Active
- EC50 [1]: Not Active
- EC50 ([14]; hek293): Not Active
- EC50 [2]: Not Active
- pIC50 [19]: 9.04
- EC50 [20]: Not Active
- pKi [21]: 7.95
- pKi [22]: 7.87
